Measured values from different studies.
PFF0160c: Dihydroorotate dehydrogenase (quinone), mitochondrial (PFF0160c, Plasmodium falciparum, UniProt Q08210)
CNR1: Cannabinoid receptor 1 (CNR1, Homo sapiens, UniProt P21554)
OPRK1: Kappa-type opioid receptor (OPRK1, Homo sapiens, UniProt P41145)

With `CNCc1nc2nc(C)cc(Nc3ccc(Cl)cc3)n2n1` the IC50 was over 10 µM (PFF0160c; enzyme activity, inhibitor).
`Cc1c(C(=O)N2CCC(NC(=O)Nc3ccc(C#N)cc3)(c3ccccc3)CC2)nn(-c2ccc(Cl)cc2Cl)c1-c1ccc(Cl)cc1` gave a Kb of over 10 µM (CNR1; calcium signal, antagonist).
For `Clc1ccc(CSc2nnc(-c3ccccn3)n2Cc2cccs2)cc1Cl`, the EC50 was 0.64 µM (OPRK1; β-arrestin recruitment, agonist).
For `Cc1c(C(=O)N[C@H]2CC[C@H](N)CC2)nn(-c2ccc(Cl)cc2Cl)c1-c1ccc(Cl)cc1`, the Kb was over 10 µM (CNR1; calcium signal, antagonist).
The Ki of `CNC(=O)[C@@]12C[C@@H]1[C@@H](n1ccc3c(NC)ncnc31)[C@H](O)[C@@H]2O` is reported as over 10 µM (OPRK1; cell-free assay).
For `Cc1c(C(=O)N[C@H]2CC[C@H](NS(C)(=O)=O)CC2)nn(-c2ccc(Cl)cc2Cl)c1-c1ccc(Cl)cc1`, the Kb was over 10 µM (CNR1; calcium signal, antagonist).
For `CNC(=O)[C@@]12C[C@@H]1[C@@H](n1cnc3c(NC)nc(C#Cc4ccc(F)c(F)c4)nc31)[C@H](O)[C@@H]2O`, the Ki was over 10 µM (OPRK1; cell-free assay).
For `COCCc1nc2nc(C)cc(Nc3ccc(Cl)cc3)n2n1`, the IC50 was over 10 µM (PFF0160c; enzyme activity, inhibitor).
With `CNc1nc(C#Cc2ccc(Cl)s2)nc2c1ncn2[C@H]1[C@H](O)[C@H](O)[C@]2(C(=O)O)C[C@H]12` the Ki was over 10 µM (OPRK1; cell-free assay).
With `Cc1cc(Nc2ccc(Cl)cc2)n2nc(OCCN(C)C)nc2n1` the IC50 was over 10 µM (PFF0160c; enzyme activity, inhibitor).
